Measurements: PMC3048920 (Clinical cancer research : an official journal of the …, 2011)

Experiments:
[1] = test system: patients with advanced solid malignancies; assay: Phase I dose escalation: dose-limiting toxicities and maximum tolerated dose; assay type: in vivo; settings: for Even ts, n/N: DLT events, cycle 1
NSCLC = assay: Tumor response in NSCLC patients, correlated with tumor genotype; assay type: in vivo, human
Summary of the method: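 NSCLC patients treated with oral once-daily test compound had tumors assessed by RECIST v1.0 at baseline, every two cycles and at end of treatment. Response was related to genotype. Archived tumor, or a fresh baseline biopsy where feasible, was tested for EGFR and KRAS mutations and EGFR/HER2 copy number by site laboratories, Pfizer or Genzyme.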

[2] = test system: advanced malignant solid tumors; assay: Tumor response; assay type: in vivo, human
[3] = test system: Ki67 and pERK1/2 (pMAPK) in skin biopsies; assay: Skin biopsy pharmacodynamic biomarkers by immunohistochemistry; assay type: in vivo, human; settings: with increased dose, Cmax, AUCtau and Ctrough; baseline vs cycle 1 day 14; P < 0.05
[4] = test system: patients with advanced solid malignancies; assay: Treatment-related adverse events and laboratory abnormalities; assay type: in vivo
[5] = human, in vivo
[6] = EGFR Exon 19 deletion, 17 patients
[7] = EGFR Exon 19 deletion/T790M, 4 patients
[8] = EGFR Exon 20 insertion, 6 patients (one not evaluable)
[9] = EGFR mutation unknown, 12 patients (one not evaluable)
[10] = EGFR wild type, 12 patients (one not evaluable)
[11] = Schedule A (n = 111), treatment-related, all cycles
[12] = Schedule B (n = 10), treatment-related, all cycles

COc1cc2ncnc(Nc3ccc(F)c(Cl)c3)c2cc1NC(=O)/C=C/CN1CCCCC1 [PF299804]
total number of DLTs, share of treated patients ([1]; 45 mg including loading-dose cohort, four of 71 treated patients): 6%
total number of DLTs, share of treated patients ([1]; 45 mg, two of 52 treated patients): 4%
Even ts, n/N ([1]; Schedule A, 0.5 mg/day): 0/3
Even ts, n/N ([1]; Schedule A, 1 mg/day): 0/3
Even ts, n/N ([1]; Schedule A, 2 mg/day): 0/3
Even ts, n/N ([1]; Schedule A, 4 mg/day): 0/5
Even ts, n/N ([1]; Schedule A, 8 mg/day): 0/3
Even ts, n/N ([1]; Schedule A, 16 mg/day): 0/4
Even ts, n/N ([1]; Schedule A, 30 mg/day): 1/13
Even ts, n/N ([1]; Schedule A, 45 mg/day (loading dose)): 2/19
Even ts, n/N ([1]; Schedule A, 45 mg/day): 2/52
Even ts, n/N ([1]; Schedule A, 60 mg/day): 3/6
Even ts, n/N ([1]; Schedule B, 60 mg/day): 1/10
maximum tolerated dose (MTD) ([1]; continuous once-daily dosing): 45 mg/day
objective response to treatment (NSCLC; 4 patients with exon 19 deletions and documented T790M): None
Treatment Outcome, PD (patients) (NSCLC; [6]): 7
Treatment Outcome, PR (patients) (NSCLC; [6]): 2
Treatment Outcome, SD (patients) (NSCLC; [6]): 8
Treatment Outcome, PD (patients) (NSCLC; [7]): SD:2; PD:2
Treatment Outcome, SD (patients) (NSCLC; [7]): SD:2; PD:2
Treatment Outcome, PD (patients) (NSCLC; [8]): 2
Treatment Outcome, PR (patients) (NSCLC; [8]): 1
Treatment Outcome, SD (patients) (NSCLC; [8]): 2
Treatment Outcome, PD (patients) (NSCLC; EGFR L858R, 4 patients): 1
Treatment Outcome, SD (patients) (NSCLC; EGFR L858R, 4 patients): 3
Treatment Outcome, PD (patients) (NSCLC; EGFR mutant, Other, 2 patients): SD: 1; PD:1
Treatment Outcome, SD (patients) (NSCLC; EGFR mutant, Other, 2 patients): SD: 1; PD:1
Treatment Outcome, IND (patients) (NSCLC; [9]): 1
Treatment Outcome, PD (patients) (NSCLC; [9]): 2
Treatment Outcome, PR (patients) (NSCLC; [9]): 1
Treatment Outcome, SD (patients) (NSCLC; [9]): 7
Treatment Outcome, IND (patients) (NSCLC; [10]): 1
Treatment Outcome, PD (patients) (NSCLC; [10]): 5
Treatment Outcome, SD (patients) (NSCLC; [10]): 5
Treatment Outcome, SD (patients) (NSCLC; HER2 amplified, 2 patients): SD:2
additional patients with stable disease (SD) of ≥6 weeks duration (NSCLC; NSCLC patients): 28 patients
complete responses ([2]; 110 patients with at least one response evaluation): No complete responses
patients with PR ([2]; four of 110 evaluated patients, all NSCLC): 3.6%
patients with stable disease as best response ([2]; over all treatment cohorts, 110 evaluated): 44 patients
levels of pMAPK in skin biopsy [3]: significantly decreased
Anorexia, Grade 1, n (%) [4, 11]: 12 (10.8) n (%)
Anorexia, Grade 2, n (%) [4, 11]: 9 (8.1) n (%)
Anorexia, Grade 3, n (%) [4, 11]: 2 (1.8) n (%)
Anorexia, Total, n (%) [4, 11]: 23 (20.7) n (%)
Dermatitis acneiform, Grade 1, n (%) [4, 11]: 11 (9.9) n (%)
Dermatitis acneiform, Grade 2, n (%) [4, 11]: 3 (2.7) n (%)
Dermatitis acneiform, Grade 3, n (%) [4, 11]: 6 (5.4) n (%)
Dermatitis acneiform, Total, n (%) [4, 11]: 20 (18.0) n (%)
Diarrhea, Grade 1, n (%) [4, 11]: 43 (38.7) n (%)
Diarrhea, Grade 2, n (%) [4, 11]: 20 (18.0) n (%)
Diarrhea, Grade 3, n (%) [4, 11]: 11 (9.9) n (%)
Diarrhea, Total, n (%) [4, 11]: 74 (66.7) n (%)
Dry skin, Grade 1, n (%) [4, 11]: 29 (26.1) n (%)
Dry skin, Grade 2, n (%) [4, 11]: 1 (0.9) n (%)
Dry skin, Grade 3, n (%) [4, 11]: 0 n (%)
Dry skin, Total, n (%) [4, 11]: 30 (27.0) n (%)
Fatigue, Grade 1, n (%) [4, 11]: 20 (18.0) n (%)
Fatigue, Grade 2, n (%) [4, 11]: 15 (13.5) n (%)
Fatigue, Grade 3, n (%) [4, 11]: 3 (2.7) n (%)
Fatigue, Total, n (%) [4, 11]: 38 (34.2) n (%)
Nausea, Grade 1, n (%) [4, 11]: 28 (25.2) n (%)
Nausea, Grade 2, n (%) [4, 11]: 7 (6.3) n (%)
Nausea, Grade 3, n (%) [4, 11]: 1 (0.9) n (%)
Nausea, Total, n (%) [4, 11]: 36 (32.4) n (%)
Rash, Grade 1, n (%) [4, 11]: 30 (27.0) n (%)
Rash, Grade 2, n (%) [4, 11]: 16 (14.4) n (%)
Rash, Grade 3, n (%) [4, 11]: 4 (3.6) n (%)
Rash, Total, n (%) [4, 11]: 50 (45.0) n (%)
Stomatitis, Grade 1, n (%) [4, 11]: 17 (15.3) n (%)
Stomatitis, Grade 2, n (%) [4, 11]: 9 (8.1) n (%)
Stomatitis, Grade 3, n (%) [4, 11]: 4 (3.6) n (%)
Stomatitis, Total, n (%) [4, 11]: 30 (27.0) n (%)
Vomiting, Grade 1, n (%) [4, 11]: 14 (12.6) n (%)
Vomiting, Grade 2, n (%) [4, 11]: 3 (2.7) n (%)
Vomiting, Grade 3, n (%) [4, 11]: 1 (0.9) n (%)
Vomiting, Total, n (%) [4, 11]: 18 (16.2) n (%)
Alopecia, Grade 1, n (%) [4, 12]: 2 (20.0) n (%)
Alopecia, Grade 2, n (%) [4, 12]: 0 n (%)
Alopecia, Grade 3, n (%) [4, 12]: 0 n (%)
Alopecia, Total, n (%) [4, 12]: 2 (20.0) n (%)
Anorexia, Grade 1, n (%) [4, 12]: 0 n (%)
Anorexia, Grade 2, n (%) [4, 12]: 3 (30.0) n (%)
Anorexia, Grade 3, n (%) [4, 12]: 0 n (%)
Anorexia, Total, n (%) [4, 12]: 3 (30.0) n (%)
Dermatitis acneiform, Grade 1, n (%) [4, 12]: 0 n (%)
Dermatitis acneiform, Grade 2, n (%) [4, 12]: 3 (30.0) n (%)
Dermatitis acneiform, Grade 3, n (%) [4, 12]: 0 n (%)
Dermatitis acneiform, Total, n (%) [4, 12]: 3 (30.0) n (%)
Diarrhea, Grade 1, n (%) [4, 12]: 2 (20.0) n (%)
Diarrhea, Grade 2, n (%) [4, 12]: 5 (50.0) n (%)
Diarrhea, Grade 3, n (%) [4, 12]: 2 (20.0) n (%)
Diarrhea, Total, n (%) [4, 12]: 9 (90.0) n (%)
Dry eye, Grade 1, n (%) [4, 12]: 1 (10.0) n (%)
Dry eye, Grade 2, n (%) [4, 12]: 2 (20.0) n (%)
Dry eye, Grade 3, n (%) [4, 12]: 0 n (%)
Dry eye, Total, n (%) [4, 12]: 3 (30.0) n (%)
Dry skin, Grade 1, n (%) [4, 12]: 1 (10.0) n (%)
Dry skin, Grade 2, n (%) [4, 12]: 2 (20.0) n (%)
Dry skin, Grade 3, n (%) [4, 12]: 0 n (%)
Dry skin, Total, n (%) [4, 12]: 3 (30.0) n (%)
Eye pain, Grade 1, n (%) [4, 12]: 2 (20.0) n (%)
Eye pain, Grade 2, n (%) [4, 12]: 0 n (%)
Eye pain, Grade 3, n (%) [4, 12]: 0 n (%)
Eye pain, Total, n (%) [4, 12]: 2 (20.0) n (%)
Fatigue, Grade 1, n (%) [4, 12]: 0 n (%)
Fatigue, Grade 2, n (%) [4, 12]: 3 (30.0) n (%)
Fatigue, Grade 3, n (%) [4, 12]: 1 (10.0) n (%)
Fatigue, Total, n (%) [4, 12]: 4 (40.0) n (%)
Nausea, Grade 1, n (%) [4, 12]: 1 (10.0) n (%)
Nausea, Grade 2, n (%) [4, 12]: 2 (20.0) n (%)
Nausea, Grade 3, n (%) [4, 12]: 1 (10.0) n (%)
Nausea, Total, n (%) [4, 12]: 4 (40.0) n (%)
Pruritus, Grade 1, n (%) [4, 12]: 2 (20.0) n (%)
Pruritus, Grade 2, n (%) [4, 12]: 0 n (%)
Pruritus, Grade 3, n (%) [4, 12]: 0 n (%)
Pruritus, Total, n (%) [4, 12]: 2 (20.0) n (%)
Rash, Grade 1, n (%) [4, 12]: 4 (40.0) n (%)
Rash, Grade 2, n (%) [4, 12]: 2 (20.0) n (%)
Rash, Grade 3, n (%) [4, 12]: 0 n (%)
Rash, Total, n (%) [4, 12]: 6 (60.0) n (%)
Skin exfoliation, Grade 1, n (%) [4, 12]: 1 (10.0) n (%)
Skin exfoliation, Grade 2, n (%) [4, 12]: 0 n (%)
Skin exfoliation, Grade 3, n (%) [4, 12]: 1 (10.0) n (%)
Skin exfoliation, Total, n (%) [4, 12]: 2 (20.0) n (%)
Skin fissures, Grade 1, n (%) [4, 12]: 2 (20.0) n (%)
Skin fissures, Grade 2, n (%) [4, 12]: 1 (10.0) n (%)
Skin fissures, Grade 3, n (%) [4, 12]: 0 n (%)
Skin fissures, Total, n (%) [4, 12]: 3 (30.0) n (%)
Stomatitis, Grade 1, n (%) [4, 12]: 1 (10.0) n (%)
Stomatitis, Grade 2, n (%) [4, 12]: 1 (10.0) n (%)
Stomatitis, Grade 3, n (%) [4, 12]: 1 (10.0) n (%)
Stomatitis, Total, n (%) [4, 12]: 3 (30.0) n (%)
Vomiting, Grade 1, n (%) [4, 12]: 2 (20.0) n (%)
Vomiting, Grade 2, n (%) [4, 12]: 1 (10.0) n (%)
Vomiting, Grade 3, n (%) [4, 12]: 0 n (%)
Vomiting, Total, n (%) [4, 12]: 3 (30.0) n (%)
total AEs ([4]; all 121 patients): 1,416 AEs
AEs considered to be related to study drug ([4]; all schedules): 709 AEs
patients experiencing AEs related to study drug ([4]; all schedules, of 121): 111 patients
AEs considered to be related to study drug ([4]; schedule A): 626 AEs
patients experiencing AEs related to study drug ([4]; schedule A): 102 patients
patients with dose interruptions as a result of treatment-related AEs ([4]; schedule A): 29
AEs considered to be related to study drug ([4]; schedule B): 83 AEs
patients with dose interruptions as a result of treatment-related AEs ([4]; schedule B): 3
terminal half-life (t1/2) [5]: 59 to 85 h
